Reference: ChEMBL document CHEMBL6083235, “Synthesis, evaluation and mechanistic insights of novel IMPDH inhibitors targeting ESKAPEE bacteria” (Eur J Med Chem, 2024)
pIC50: −log10 of the molar value.

biological target: T1, Inosine-5'-monophosphate dehydrogenase (Pseudomonas aeruginosa (strain ATCC 15692 / DSM 22644 / CIP 104116 / JCM14847 / LMG 12228 / 1C / PRS 101 / PAO1)) (UniProt Q9HXM5); assay: Inhibition of Pseudomonas aeruginosa IMPDH extracted form Escherichia coli BL21 (DE3)pDIA17 assessed as formation of NADH at 50 uM relative to control; details: not given
T1 sequence (whole entry): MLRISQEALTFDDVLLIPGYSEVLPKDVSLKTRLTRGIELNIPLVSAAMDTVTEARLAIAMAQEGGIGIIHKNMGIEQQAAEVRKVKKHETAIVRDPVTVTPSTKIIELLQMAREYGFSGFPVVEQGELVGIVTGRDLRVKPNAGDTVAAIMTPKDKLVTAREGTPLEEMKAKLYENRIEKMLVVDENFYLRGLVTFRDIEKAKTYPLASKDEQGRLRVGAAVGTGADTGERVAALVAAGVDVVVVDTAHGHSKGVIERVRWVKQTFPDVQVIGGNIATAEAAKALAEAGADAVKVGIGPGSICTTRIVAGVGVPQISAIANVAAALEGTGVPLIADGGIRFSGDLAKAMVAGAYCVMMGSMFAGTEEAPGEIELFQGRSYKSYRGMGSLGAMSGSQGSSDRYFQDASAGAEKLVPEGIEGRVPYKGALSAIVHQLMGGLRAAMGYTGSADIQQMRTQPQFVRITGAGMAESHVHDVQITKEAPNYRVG
Outline: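 His-tagged wild-type IMPDH (E. coli, P. aeruginosa or S. aureus) made in E. coli BL21(DE3)/pDIA17, purified by metal-affinity then gel filtration. NADH formation followed at 340 nm, 30 °C, with 0.2 mM IMP, 0.4 mM NAD⁺, 0.2 mM MgATP, 2 mM MgCl₂. Buffers: pa Tris-HCl 50 mM pH 8; ec Tris-HCl 50 mM pH 8, KCl 50 mM; sa Na₂CO₃ 50 mM pH 9.2, KCl 20 mM. Compound at 50 μM; % inhibition vs compound-free activity.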

| inhibition [%] | SMILES |
| --- | --- |
| 87 | CCOC(=O)n1cc(-c2cccc(C(C)(C)NC(=O)Nc3ccc(Cl)c([N+](=O)[O-])c3)c2)cn1 |
| 59 | CC(C)(NC(=O)NCc1ccccc1)c1cccc(-c2cc[nH]n2)c1 |
| 29 | CC(C)(NC(=O)NCc1ccccc1)c1cccc(-c2cn[nH]c2)c1 |
| 63 | CC(C)(NC(=O)Nc1ccc(Cl)c([N+](=O)[O-])c1)c1cccc(-c2nccn2Cc2ccccc2)c1 |

biological target: T2, Inosine-5'-monophosphate dehydrogenase (Pseudomonas aeruginosa (strain ATCC 15692 / DSM 22644 / CIP 104116 / JCM14847 / LMG 12228 / 1C / PRS 101 / PAO1), UniProt Q9HXM5); assay: Inhibition of Pseudomonas aeruginosa IMPDH extracted form Escherichia coli BL21 (DE3)pDIA17 assessed as formation of NADH; details: read-out: I50
T2 sequence (Q9HXM5 whole entry): T1 sequence (whole entry)

| pIC50 | SMILES |
| --- | --- |
| 6.38 | CCOC(=O)n1cc(-c2cccc(C(C)(C)NC(=O)Nc3ccc(Cl)c([N+](=O)[O-])c3)c2)cn1 |
